{"source": "paper PMC4425738", "about": "(Journal of controlled release : official journal of the …, 2014)", "system": "Human adult epidermal keratinocytes", "test": "Cell internalization in vitro", "type": "cell-based", "summary_of_the_method": "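FITC-labelled peptide carrier (1, 4, 7 or 10 mg/mL in medium; 30 or 120 min) on keratinocytes seeded on poly-D-lysine glass dishes, grown 24 h in supplemented EpiLife at 37 °C, 5% CO2. Free-carrier arm: 0.1 mg/mL labelled peptide, 15 min, ± 10 mg/mL unlabelled carrier. Medium-only control. Hoechst 33342 nuclear stain, Trolox-HBSS washes, ethidium bromide to exclude dead cells, then confocal imaging. Mean ± SD.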", "data": [{"substance": "FITC-AC-TGSTQHQ-CG, Disulfide Bridge 2–10 (disulfide) [FITC-SPACE peptide]", "values": [{"measurement": "increase of uptake by addition of free SPACE peptide", "setting": "15 min, 0.1 mg/mL FITC-SPACE peptide with vs without 10 mg/mL unlabeled SPACE peptide, mean ± SD n=3", "result": "3.9±1.5", "unit": "fold"}, {"measurement": "intracellular localization", "setting": "15 min, 0.1 mg/mL, absence of excess free SPACE peptide", "result": "localized primarily in punctate spots"}, {"measurement": "intracellular localization", "setting": "15 min, 0.1 mg/mL, with 10 mg/mL free SPACE peptide", "result": "cytoplasmic localization"}, {"measurement": "intracellular localization", "setting": "120 min, concentrations of 1–4 mg/mL", "result": "punctate fluorescent spots"}, {"measurement": "intracellular localization", "setting": "120 min, higher concentrations (7, 10 mg/mL)", "result": "diffused throughout the cytoplasm"}]}]}
